Reference: ChEMBL document CHEMBL3286129, “Optimization of peptidomimetic boronates bearing a P3 bicyclic scaffold as proteasome inhibitors” (Eur J Med Chem, 2014)
The source made the active and inactive calls. No cut-off for these calls is given here.

Assays:
[1] = Growth inhibition of human OVCAR8 cells; assay type: functional
MCF7 = assay: Growth inhibition of human MCF7 cells; assay type: functional
[2] = Cytotoxicity against human breast cancer cells assessed as cell growth at 10 uM relative to control; assay type: functional; conditions: Cancer cell lines, read-out: Activity
How it was run: (§1)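 Single-concentration screen against a panel of human cancer cell lines. Each value is the mean percent growth across the cell lines of that tumour subpanel.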

NCI-H322M = assay: Growth inhibition of human NCI-H322M cells; assay type: functional
HCT-116 = assay: Growth inhibition of human HCT116 cells; assay type: functional
[3] = Growth inhibition of human SF295 cells; assay type: functional; conditions: SF-295
[4] = Growth inhibition of human HCC2998 cells; assay type: functional; conditions: HCC 2998
MDA-MB-468 = assay: Growth inhibition of human MDA-MB-468 cells; assay type: functional
HL-60(TB) = assay: Growth inhibition of human HL-60(TB) cells; assay type: functional
PC-3 = assay: Growth inhibition of human PC3 cells; assay type: functional
HT-29 = assay: Growth inhibition of human HT-29 cells; assay type: functional
SK-MEL-5 = assay: Growth inhibition of human SK-MEL-5 cells; assay type: functional
NCI-H23 = assay: Growth inhibition of human NCI-H23 cells; assay type: functional
SF-268 = assay: Growth inhibition of human SF268 cells; assay type: functional
M14 = assay: Growth inhibition of human M14 cells; assay type: functional
A549 = assay: Growth inhibition of human A549/ATCC cells; assay type: functional
[5] = Cytotoxicity against human renal cancer cells assessed as cell growth at 10 uM relative to control; assay type: functional; conditions: Cancer cell lines, read-out: Activity; how it was run: as §1
CCRF-CEM = assay: Growth inhibition of human CCRF-CEM cells; assay type: functional
[6] = Growth inhibition of human LOXIMVI cells; assay type: functional; conditions: LOX IMVI
NCI-H460 = assay: Growth inhibition of human NCI-H460 cells; assay type: functional
SK-MEL-28 = assay: Growth inhibition of human SK-MEL-28 cells; assay type: functional
[7] = Cytotoxicity against human leukemia cells assessed as cell growth at 10 uM relative to control; assay type: functional; conditions: read-out: Activity; how it was run: as §1
RPMI-8226 = assay: Growth inhibition of human RPMI8226 cells; assay type: functional
SNB-19 = assay: Growth inhibition of human SNB19 cells; assay type: functional
786-0 = assay: Growth inhibition of human 786-0 cells; assay type: functional
[8] = Growth inhibition of human HCT15 cells; assay type: functional
[9] = target: Proteasome Macropain subunit (Homo sapiens) (UniProt P49721); assay: Inhibition of trypsin-like activity of 20S proteasome in human erythrocytes using Boc-Leu-Arg-Arg-AMC as substrate by fluorescence assay; assay type: cell-based
Sequence of Proteasome Macropain subunit (Homo sapiens) (P49721 whole entry): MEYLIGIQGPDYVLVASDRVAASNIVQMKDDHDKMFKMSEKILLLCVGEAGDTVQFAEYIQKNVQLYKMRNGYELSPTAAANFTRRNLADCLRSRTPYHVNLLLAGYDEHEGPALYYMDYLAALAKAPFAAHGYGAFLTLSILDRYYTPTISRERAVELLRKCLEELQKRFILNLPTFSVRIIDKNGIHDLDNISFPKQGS
How it was run: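 Human 20S proteasome 0.0025 mg/mL at 30 °C in 50 mM Tris pH 7.4, 50 mM NaCl, 0.5 mM EDTA, 0.03% SDS, 7.5% DMSO. Varied inhibitor concentrations; AMC release monitored continuously for 10 min, ex 380/em 460 nm. Ki derived from progress-curve IC50 fit.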

[10] = target: T1, Proteasome Macropain subunit MB1 (Homo sapiens, UniProt P28074); assay: Inhibition of chymotrypsin-like activity of 20S proteasome in human erythrocytes using Suc-Leu-Leu-Val-Tyr-AMC as substrate by fluorescence assay; conditions: read-out: Ki
T1 sequence (P28074 whole entry): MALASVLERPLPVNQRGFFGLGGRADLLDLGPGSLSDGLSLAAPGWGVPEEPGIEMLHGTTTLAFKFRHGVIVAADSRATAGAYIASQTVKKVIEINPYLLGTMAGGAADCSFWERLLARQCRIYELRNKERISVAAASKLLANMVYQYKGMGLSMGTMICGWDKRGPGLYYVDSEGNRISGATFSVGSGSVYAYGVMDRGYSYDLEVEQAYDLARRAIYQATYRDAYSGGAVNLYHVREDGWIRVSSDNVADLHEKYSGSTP

[11] = Growth inhibition of human Hs 578T cells; assay type: functional
DU-145 = assay: Growth inhibition of human DU145 cells; assay type: functional
NCI-H522 = assay: Growth inhibition of human NCI-H522 cells; assay type: functional
COLO 205 = assay: Growth inhibition of human COLO205 cells; assay type: functional
MDA-MB-231 = assay: Growth inhibition of human MDA-MB-231 cells; assay type: functional
[12] = Growth inhibition of human BT549 cells; assay type: functional
SNB-75 = assay: Growth inhibition of human SNB75 cells; assay type: functional
[13] = Growth inhibition of human UACC257 cells; assay type: functional
[14] = read-out: LC50 (the source's name)

Compound: CC(C)C[C@H](NC(=O)CCn1ccc2ccccc2c1=O)B(O)O
- GI50 ([1]; OVCAR-8): 15.3 µM
- TGI ([1]; OVCAR-8): > 100 µM
- CC50 ([1]; OVCAR-8, read-out: LC50 (the source's name)): > 100 µM
- GI50 (MCF7): 4.35 µM
- TGI (MCF7): > 100 µM
- CC50 (MCF7; [14]): > 100 µM
- growth at 10 µM [2]: 38.1%
- GI50 (NCI-H322M): 76.8 µM
- TGI (NCI-H322M): > 100 µM
- CC50 (NCI-H322M; [14]): > 100 µM
- GI50 (HCT-116): 1.55 µM
- LC50 (HCT-116): > 100 µM
- TGI (HCT-116): 19.8 µM
- GI50 [3]: 3.78 µM
- LC50 [3]: 83.3 µM
- TGI [3]: 19.6 µM
- GI50 [4]: 6.08 µM
- LC50 [4]: 66.4 µM
- TGI [4]: 21.3 µM
- GI50 (MDA-MB-468): 1.38 µM
- TGI (MDA-MB-468): 7.08 µM
- CC50 (MDA-MB-468; [14]): > 100 µM
- GI50 (HL-60(TB)): 2.69 µM
- TGI (HL-60(TB)): 49.5 µM
- CC50 (HL-60(TB); [14]): > 100 µM
- GI50 (PC-3): 5.77 µM
- TGI (PC-3): > 100 µM
- CC50 (PC-3; [14]): > 100 µM
- GI50 (HT-29): 3.68 µM
- LC50 (HT-29): > 100 µM
- TGI (HT-29): 48.7 µM
- GI50 (SK-MEL-5): 4.3 µM
- LC50 (concentration killing 50% of cells) (SK-MEL-5): 83.7 µM
- TGI (SK-MEL-5): 19 µM
- GI50 (NCI-H23): 25.4 µM
- TGI (NCI-H23): > 100 µM
- CC50 (NCI-H23; [14]): > 100 µM
- GI50 (SF-268): 5.69 µM
- LC50 (SF-268): > 100 µM
- TGI (SF-268): 30.4 µM
- GI50 (M14): 4.23 µM
- LC50 (concentration killing 50% of cells) (M14): > 100 µM
- TGI (M14): > 100 µM
- GI50 (A549): 8.41 µM
- TGI (A549): > 100 µM
- CC50 (A549; [14]): > 100 µM
- growth at 10 µM [5]: 32.3%
- GI50 (CCRF-CEM): 2.02 µM
- TGI (CCRF-CEM): 25.4 µM
- CC50 (CCRF-CEM; [14]): > 100 µM
- GI50 [6]: 2.11 µM
- TGI [6]: 6.78 µM
- CC50 [6, 14]: > 100 µM
- GI50 (NCI-H460): 13 µM
- LC50 (NCI-H460): > 100 µM
- TGI (NCI-H460): 56.2 µM
- GI50 (SK-MEL-28): 3.27 µM
- TGI (SK-MEL-28): > 100 µM
- CC50 (SK-MEL-28; [14]): > 100 µM
- growth at 10 µM [7]: 21.1%
- GI50 (RPMI-8226): 1.06 µM
- TGI (RPMI-8226): 7.07 µM
- CC50 (RPMI-8226; [14]): > 100 µM
- GI50 (SNB-19): 8.02 µM
- TGI (SNB-19): > 100 µM
- CC50 (SNB-19; [14]): > 100 µM
- GI50 (786-0): 4.76 µM
- TGI (786-0): > 100 µM
- CC50 (786-0; [14]): > 100 µM
- GI50 ([8]; HCT-15): 9.57 µM
- TGI ([8]; HCT-15): > 100 µM
- CC50 ([8]; HCT-15, read-out: LC50 (the source's name)): > 100 µM
- inhibition [9]: inactive
- Ki [10]: 0.051 µM
- GI50 [11]: 3.63 µM
- TGI [11]: 48.7 µM
- CC50 [11, 14]: > 100 µM
- GI50 (DU-145): 9.13 µM
- TGI (DU-145): > 100 µM
- CC50 (DU-145; [14]): > 100 µM
- GI50 (NCI-H522): 2.61 µM
- LC50 (NCI-H522): > 100 µM
- TGI (NCI-H522): 8.09 µM
- GI50 (COLO 205): 5.06 µM
- TGI (COLO 205): > 100 µM
- CC50 (COLO 205; [14]): > 100 µM
- GI50 (MDA-MB-231): 9.45 µM
- TGI (MDA-MB-231): 59.3 µM
- CC50 (MDA-MB-231; [14]): > 100 µM
- GI50 ([12]; BT-549): 2.21 µM
- TGI ([12]; BT-549): 17.1 µM
- CC50 ([12]; BT-549, read-out: LC50 (the source's name)): > 100 µM
- GI50 (SNB-75): 2.94 µM
- LC50 (SNB-75): 93.4 µM
- TGI (SNB-75): 15.9 µM
- GI50 ([13]; UACC-257): 3.68 µM
- TGI ([13]; UACC-257): 33.8 µM
- CC50 ([13]; UACC-257, read-out: LC50 (the source's name)): > 100 µM
